Rows were chosen to be rich in hits. Some 3.3% of all compounds tested hit in one or more screens of this group.
HTR2A ag: agonists of mouse serotonin 5-HT2A receptor (HTR2A); 360,000 tested, 0.66% active; AID 624169; CHO-K1 mHTR2A beta-arrestin complementation, luminescence; percent of 30 µM serotonin response; activation, % at 7.6 µM; P35363;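 active means activation above a run cutoff, the mean activation of all tested compounds plus 3 SD, cut at about 14% in these data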;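 further: 0% = plate median of compound wells and 100% = 30 µM serotonin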
Arrestin-AP2 inh: human beta-arrestin and AP2 interaction inhibition. FITC-arrestin peptide / GST-AP2 beads, flow cytometry; AP2 beta2 appendage carries R879A mutation. inhibition, % at 10 µM. 340,000 tested, 0.31% active. AID 504490;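 active means inhibition above a set limit, near 3 SD of compounds lacking own fluorescence, cut at about 54% in these data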;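 further: plate controls were DMSO wells for no effect and 5 µM unlabelled arrestin peptide for full effect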
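System: GST-AP2 R879A glutathione beads. Medium: PBS with 0.05% Tween 20 and 0.1% BSA. Also added: FITC-arrestin peptide, 50 nM. Incubation: 12 min plus 1 h, RT. Measured by: high-throughput flow cytometry of beads, ex 488, em 535 nm. Evaluation: percent drop in bead-associated FITC signal.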
Hep lipid drop: modulators of hepatic lipid droplet formation. AML12 mouse hepatocytes, oleate lipid droplets, BODIPY imaging. inhibition, % at 6.5 µM. 240,000 tested, 0.4% active. AID 1656;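 active means lipid droplet intensity inhibited by at least 50%, with more than 500 cells counted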
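Technique: fluorescence imaging, 20x objective, two fields per well / Assay system: AML12 hepatocytes (mouse) / Measure: % inhibition of lipid droplet signal / Doses: 6.5 µM single-point dosing / Incubation: overnight exposure / Reagent: 100 µM oleic acid challenge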
sPLA2-III inh: Blocks human group III sPLA2 activity; Q9NZ20; QFRET BODIPY PC-A2 liposome hydrolysis, fluorescence; inhibition, % at 12.2 µM; 370,000 tested, 0.56% active; AID 743126;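 active means inhibition above mean plus 3 SD of compounds lying within the high and low control bounds, cut at about 19% in these data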;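 further: 0% = median of test compound wells and 100% = no enzyme DMSO wells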
Target sequence (Q9NZ20 whole entry, looked up): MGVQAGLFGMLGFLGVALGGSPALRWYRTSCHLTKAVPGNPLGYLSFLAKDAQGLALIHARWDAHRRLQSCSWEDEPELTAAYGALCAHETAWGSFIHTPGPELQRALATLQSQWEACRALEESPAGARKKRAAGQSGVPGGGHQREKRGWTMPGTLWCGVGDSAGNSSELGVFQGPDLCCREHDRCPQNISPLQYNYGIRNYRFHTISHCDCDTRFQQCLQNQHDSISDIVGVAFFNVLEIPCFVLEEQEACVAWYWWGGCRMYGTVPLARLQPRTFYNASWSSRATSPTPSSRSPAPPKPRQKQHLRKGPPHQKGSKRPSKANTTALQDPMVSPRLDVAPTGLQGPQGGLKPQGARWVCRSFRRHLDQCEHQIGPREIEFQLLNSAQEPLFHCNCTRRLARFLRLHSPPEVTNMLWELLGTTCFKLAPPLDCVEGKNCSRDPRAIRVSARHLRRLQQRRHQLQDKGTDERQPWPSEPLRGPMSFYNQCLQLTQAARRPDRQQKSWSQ
NRP1-CendR mod: alters CendR peptide binding to human NRP-1; inhibition, % at 25 µM; O14786; FAM-RPARPAR peptide binding to NRP-1, fluorescence polarization; 360,000 tested, 0.85% active;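 active means inhibition or corrected inhibition above about 18%, plus a signal ratio from 0.5 to 1.5, limit read from the data, passing the limit was not always enough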
PfM18AAP inh: PfM18AAP enzyme inhibition. recombinant PfM18AAP, H-Glu-NHMec fluorogenic cleavage. inhibition, % at 7.35 µM. 290,000 tested, 1.2% active;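 active means inhibition above the campaign mean inhibition over all tested compounds plus 3 SD, cut at about 28% in these data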;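 further: 0% = plate median of test compound wells and 100% = 2 mM ZnCl2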
Active calls of the source: *; nt = no result given.

SMILES	HTR2A ag	Arrestin-AP2 inh	Hep lipid drop	sPLA2-III inh	NRP1-CendR mod	PfM18AAP inh
COc1ccc(-c2cc3c(=O)n(CC(=O)NCCCc4ccccc4)ncn3n2)cc1	-2	-12	10	-3	-4	-6
CC(=O)NC(CC(=O)Nc1cccc(S(=O)(=O)N2CCOCC2)c1)c1ccccc1 (stereo not drawn)	-4	-5	nt	0	24*	nt
COc1ccc2c(c1)OC[C@H]1[C@H]2N2C(=O)c3ccccc3NC(=O)[C@@]2(C)[C@H]1c1ccccc1	-3	-2	nt	39*	-2	nt
O=C(O)c1ccc(N=N/C(=N\Nc2ccc(C(=O)O)cc2)c2ccccc2)cc1	-2	1	nt	0	34*	nt
CCOC(=O)Cn1cnc2c(nnn2-c2cccc(OC)c2)c1=O	1	43	30	9	-2	3
O=S1(=O)CCOC[C@H](Cc2ccccc2)N1Cc1ccccc1F	3	-1	nt	-7	28*	nt
Cc1nn(Cc2ccc(C(=O)Nc3ccccc3C(F)(F)F)o2)c(C)c1Br	-5	-14	nt	-2	-11	-2
C=CC[C@]12C[C@@]3(O[C@H](c4ccc(C(F)(F)F)cc4)N=C3C[C@H](c3ccc(OC)cc3)[C@H]1C)N(Cc1ccncc1)C2=O	nt	nt	nt	-4	nt	nt
C[C@@H]1CN([C@@H](C)CO)C(=O)c2cccc(NS(C)(=O)=O)c2O[C@H]1CN(C)Cc1ccc(C(=O)O)cc1	-3	3	nt	5	26*	nt
C[C@@H]1O[C@@H](O[C@@H]2C(=O)c3c(O)cc(O)cc3O[C@H]2c2ccc(O)c(O)c2)[C@H](O)[C@H](O)[C@H]1O	3	nt	nt	2	14	nt
Clc1nc(-c2ccccn2)nc2scc(-c3ccccc3)c12	-1	0	-17	21*	30*	18
CCn1c(SC(C)C(=O)NC2CCCc3ccccc32)nnc1-c1cccs1 (stereo not drawn)	3	24	-16	2	34*	2
O=C(Cn1c(-c2cncs2)nc2ccccc21)NC1CCCCC1	nt	nt	nt	11	nt	nt
COc1ccc(-c2cn(CC[C@@H]3CC[C@H](NC(=O)Cc4ccccn4)[C@@H](CO)O3)nn2)cc1	10	nt	nt	2	-11	nt
CCc1ccccc1NC(=O)c1ccc(CN2CCC(Cc3ccccc3)CC2)cc1	-14	5	nt	2	32*	10
CCOC(=O)C[C@H]1c2ccc(C(F)(F)F)cc2S(=O)(=O)N1C(C)(C)C	-2	0	nt	4	22*	nt
CCCCS(=O)(=O)N1CCCc2nc(-c3ccc(F)cc3)ccc21	nt	nt	nt	2	nt	nt
NS(=O)(=O)c1ccc(N/N=C/c2cn(-c3ccccc3)nc2-c2cccs2)cc1	-5	-6	-4	4	30*	26
Cn1c(SCCS(=O)(=O)c2ccc(Cl)cc2)nnc1-c1ccccc1	-3	-11	nt	8	32*	-3
Oc1ccc(Br)cc1C=Nc1ccc(Cl)cc1	6	2	-7	-2	-16	0
CC1=C(C(=O)OCc2ccccc2)C(c2ccc([N+](=O)[O-])cc2)NC(=O)N1CCCC(=O)O (stereo not drawn)	-3	5	-15	9	33*	15
CC1CN(C(=S)Nc2ccc(F)cc2F)CC(C)O1 (stereo not drawn)	5	-3	-2	-4	26*	0
CCC(c1nnnn1C1CCCC1)N1CCN(Cc2ccccc2)CC1 (stereo not drawn)	-1	27	12	-1	11	-3
Cc1ccccc1S(=O)(=O)N1CCCc2nc(C)c(C)cc21	nt	nt	nt	9	nt	nt
CC1=C(C(=O)N2CCOCC2)CC(CC(=O)NCc2cccc3ccccc23)C(=O)N1Cc1ccccc1 (stereo not drawn)	-7	nt	nt	3	-1	nt
SMILES	HTR2A ag	Arrestin-AP2 inh	Hep lipid drop	sPLA2-III inh	NRP1-CendR mod	PfM18AAP inh
CC1(c2nnc(-c3ccc(F)cc3)o2)CC(c2c(Cl)cccc2Cl)=NO1 (stereo not drawn)	-5	7	nt	0	29*	nt
COC(=O)C1=C(C(=O)OC)[C@@H]2N(C)c3ccc(OC)cc3[C@@]23C[C@@H](C(=O)OC)N(C(=O)c2ccc(Br)cc2)C3=N1	4	17	-23	2	-1	nt
COc1ccccc1N(C)S(=O)(=O)c1ccc(C)c(C(=O)N2CCCCCC2)c1	2	-7	nt	15	0	nt
CC1CCN(C(=O)CSc2nc3ccccc3c(=O)[nH]2)CC1	6	6	-6	2	2	1
COCCN1Cc2cc(C(=O)OC)c3c(c2C1=O)c1cc(F)ccc1n3S(=O)(=O)c1ccc(C)cc1	nt	nt	nt	0	nt	nt
CCN(CC)c1ccc(CN(C(=O)c2ccco2)C2CCS(=O)(=O)C2)cc1 (stereo not drawn)	2	0	nt	nt	15	28
COc1ccc2noc3c2c1C(=O)c1ccccc1-3	0	4	nt	-444	133	nt
COC(=O)[C@]12C[C@H](CC(=O)N3CCSCC3)C(=O)N(Cc3ccc4c(c3)OCO4)C1=C[C@H](COCc1ccccc1)O[C@@H]2C	nt	nt	nt	-6	nt	nt
COc1ccccc1N1CCN(CCS(=O)(=O)c2cc(Cl)ccc2Cl)CC1	-6	nt	nt	1	6	nt
COc1ccccc1N(C(=O)c1snc(C(N)=O)c1N)C(C(=O)NCc1ccccc1)c1ccc(O)cc1 (stereo not drawn)	-2	17	11	-22	2	-2
CCOC(=O)C[C@H]1c2cc(C(F)(F)F)ccc2S(=O)(=O)N1Cc1ccccc1	1	-8	nt	-1	26*	nt
O=C(NCc1ccco1)c1cccnc1-c1nc2ccccc2s1	-1	12	1	-1	-3	31*
O=C(NCc1n[nH]c(=S)n1-c1ccccc1)c1cccs1	7	-8	6	12	9	28*
N/C(=N\OC(=O)c1ccc(Cl)cc1Cl)c1ccc(Cl)cc1	8	-3	nt	3	30*	-9
COC(=O)CCC(=O)Nc1cccc2c(NC(=O)CCC(=O)OC)cccc12	-1	-6	-18	3	21*	6
Cc1ccc(C)c(/C=N/n2cc(-c3ccccc3)[nH]c2=S)c1	0	-6	6	7	-2	29*
COc1cc(C(=O)Nc2sc3c(c2C(=O)NCc2ccco2)CCCC3)cc(OC)c1OC	-1	8	-12	-4	2	-5
O=C(NC1CCC1)c1ccc(C#Cc2cccc(F)c2)nc1	nt	nt	nt	4	nt	nt
CCOC(=O)c1c(C)[nH]c(C(=O)CN2CC(C)OC(C)C2)c1C (stereo not drawn)	17*	1	nt	0	0	-6
O=C(OCCN1CCN(C2CN(Cc3cn(Cc4ccccc4C(F)(F)F)nn3)S(=O)(=O)C2)CC1)c1cc2ccccc2o1 (stereo not drawn)	nt	nt	nt	1	nt	nt
Cc1ccc(N(CC(=O)NC(C)(C)C)C(=O)CNC(=O)c2cccs2)c(C)c1	-1	37	10	-1	10	-18
COc1ccc(-c2cc(C(=O)NNC(=S)NC(=O)c3c(-c4ccccc4)noc3C)[nH]n2)cc1	-2	13	-18	24*	-16	5
CCn1c(=O)cc(OCC(=O)NCCc2cccc(C)c2)c2ccccc21	-3	12	-21	-2	5	4
Cc1ccccc1CNC(=O)CCCn1ncn2c(cc3occc32)c1=O	1	30	-7	-3	2	13

Screening results: PubChem BioAssay, several laboratories
